Measured values from PubChem BioAssay.
Records with an inconclusive call do not appear.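 The calls were made as follows, unless noted: active = viability increase at or above a cutoff of the median across tested compounds plus 3 SD (cut at about 8.5% in these data, passing the limit was not always enough); inconclusive = some gains above the cutoff, reason not given; inactive = the rest.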

How the values were obtained:
[1] = S. cerevisiae growth inhibition in permissive medium (OD615), pilot counter-assay for S. cerevisiae lifespan shortening project, permissive growth control (AID 705;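 active = growth inhibition above 25% in both replicates, a cutoff set 3 SD above the mean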); settings: OD615, 24 h, at 10 µM, stronger effect = higher value
Method in brief: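 Test system: Saccharomyces cerevisiae strain carrying genetically modified DeaD replicative-lifespan system; buffer or medium: SC raffinose/galactose permissive medium; dosing: one dose 10 µM, DMSO 0.25% final; times: 24 h exposure, 30 °C; measured by: OD at 615 nm; read-out basis: growth inhibition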

[2] = S. cerevisiae growth inhibition in restrictive medium, OD615, pilot screen, restrictive growth control, yeast lifespan reduction project (AID 706;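 active = growth inhibition above a set limit, 3 SD over mean compound inhibition, in both replicates, cut at about 43% in these data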;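 also: modified DeaD lifespan yeast strain shifted to restrictive glucose medium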); settings: OD615, 48 h, at 10 µM, stronger effect = higher value
Method in brief: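 material = engineered S. cerevisiae DeaD strain | buffer or medium = glucose-based CSMM-D restrictive medium | dosing = one concentration, 10 µM final, 0.25% DMSO | schedule = 4 h pre-growth plus 48 h compound exposure, 30 °C | detection = OD615 absorbance reading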

[3] = doxorubicin toxicity protection in MRP-1 cells – H69AR cells, CellTiter-Glo, duplicate, MRP-1 activator project, pilot screen (AID 807); settings: H69AR viability with doxorubicin, CellTiter-Glo luminescence; at 10 µM; stronger effect = higher value;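 also: compound pretreatment 18-22 h then 72 h combined with doxorubicin; 0% = doxorubicin alone and 100% = vehicle without doxorubicin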
[4] = viability of HCT116 without oncogenic beta-catenin – human colon tumor cells, pilot screen (AID 823;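 active = cell viability at or below a set limit in both duplicate runs, the limit being the all-compound median minus 4 SD, cut at about 23% in these data, passing the limit was not always enough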;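 also: 0% = wells killed by 20 µM Hyamine and 100% = untreated DMSO cell wells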); settings: HCT116 beta-catenin knockout viability, CellTiter-Glo, 60 h; at 10 µM; stronger effect = lower value
[5] = viability of PTEN-null HCT116 cells – cell-based, HCT116 clonal line, CellTiter-Glo, pilot screen (AID 824;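 active = viability at or below 27.92% in each of two runs, the all-compound median minus 4 SD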;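 also: 0% = 20 µM Hyamine control and 100% = vehicle cell control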); settings: HCT116 PTEN-deleted viability, 60 h, at 10 µM, stronger effect = lower value
[6] = RAM pathway blockade in budding yeast – dse1pr::URA3 reporter, 5-FOA selection, pilot screen (AID 869;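 active = inhibition over a set limit, the all-compound mean plus 3 SD, in both replicate runs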;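 also: 0% = DMSO wells with no growth and 100% = 10 µM 1-NA-PP1 with full growth; RAM network block rescues cells from 5-FOA so hits raise OD615 growth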); settings: S. cerevisiae dse1pr::URA3 5-FOA growth, OD615, 2 d; at 10 µM; stronger effect = higher value; strain carries analog-sensitive mutant Cbk1 kinase
[7] = RAM signaling pathway blockade in yeast – S. cerevisiae, Pdr1DBD-CYC8 efflux-inhibited sensitized strain, primary screen (AID 1298;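 active = RAM network inhibition above 8.4% in each of two replicates, 3 SD over the compound average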;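 also: 0% = DMSO untreated cells without growth and 100% = 10 µM 1-NA-PP1 full growth; higher means more yeast growth rescued from 5-FOA killing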); settings: S. cerevisiae cbk1-as DSE1-URA3 strain, 5-FOA growth OD615, 2 d; at 50 µM; stronger effect = higher value

C=CCOc1ccc(/C(O)=C2/C(=O)C(=O)N(CCCn3ccnc3)C2c2cccs2)cc1 (stereo not given)
inactive: growth inhibition [1] -13.8% | growth inhibition [2] 0.445% | viability increase [3] 1.46% | viability [4] 95.2% | viability [5] 98.6% | inhibition [6] -0.285% | RAM network inhibition [7] 1.02%

COC(=O)C1C(=O)c2c([nH]c(C(=O)OC3CCCCC3)c2C)CC1C (stereo not given)
inactive: growth inhibition [1] -2.87% | growth inhibition [2] 2.14% | viability increase [3] 2.69% | viability [4] 107% | viability [5] 104% | inhibition [6] 0.105% | RAM network inhibition [7] 2.04%

O=C(CN1CCN(c2ncccn2)CC1)NCCC1=CCCCC1
inactive: growth inhibition [1] -8.09% | growth inhibition [2] -27.1% | viability increase [3] -2.15% | viability [4] 94% | viability [5] 93.7% | inhibition [6] 1.9% | RAM network inhibition [7] 5.02%

CC(CCc1ccccc1)NC(=O)CSc1nccc(=O)[nH]1 (stereo not given)
inactive: growth inhibition [1] -20.5% | growth inhibition [2] -6.91% | viability increase [3] -0.56% | viability [4] 94.2% | viability [5] 94.5% | inhibition [6] 1.06% | RAM network inhibition [7] 2.7%

CCOC(=O)C(C)Sc1nnc(Cn2c(=O)sc3ccccc32)n1-c1ccccc1 (stereo not given)
inactive: growth inhibition [1] 2.42% | growth inhibition [2] -4.57% | viability increase [3] -0.22% | viability [4] 95.6% | viability [5] 92.6% | inhibition [6] 1.81% | RAM network inhibition [7] 0.1%

O=C(Nc1ccc(N2CCN(C(=O)c3ccccc3)CC2)c(Cl)c1)c1ccco1
inactive: growth inhibition [1] 4.29% | growth inhibition [2] 14.1% | viability increase [3] -3.69% | viability [4] 67% | viability [5] 75.9% | inhibition [6] 3.31% | RAM network inhibition [7] 5.57%

CCOC(=O)c1ccc(NS(=O)(=O)c2cc(-c3nnnn3CC)ccc2OC)cc1
inactive: growth inhibition [1] -0.78% | growth inhibition [2] -5.39% | viability increase [3] -2.01% | viability [4] 92.5% | viability [5] 90.2% | inhibition [6] 1.56% | RAM network inhibition [7] 6.36%

COc1ccc(-n2c(Cc3cc(=O)[nH]c(=O)[nH]3)nnc2SCC(=O)NC2CCCC2)cc1
inactive: growth inhibition [1] -0.575% | growth inhibition [2] 2.41% | viability increase [3] 1.47% | viability [4] 104% | viability [5] 107% | inhibition [6] 0.535% | RAM network inhibition [7] 3.15%

CC1CCN(S(=O)(=O)c2ccc(NC(=O)c3cccs3)cc2)CC1
inactive: growth inhibition [1] -0.77% | growth inhibition [2] 5.38% | viability increase [3] -5.18% | viability [4] 85.5% | viability [5] 75.8% | inhibition [6] 0.115% | RAM network inhibition [7] 3.83%

CNc1ccc(OC(F)F)cc1C(=O)c1ccccc1
inactive: growth inhibition [1] 12.9% | growth inhibition [2] -4.32% | viability increase [3] -2.34% | viability [4] 89.8% | viability [5] 92.9% | inhibition [6] 0.685% | RAM network inhibition [7] 2.22%

CCOc1ccc2nc(N3CCCC(C(=O)N4CCN(CC)CC4)C3)sc2c1 (stereo not given)
inactive: growth inhibition [1] -4.44% | growth inhibition [2] -8.34% | viability increase [3] 0.55% | viability [4] 102% | viability [5] 96.2% | inhibition [6] 0.775% | RAM network inhibition [7] 2.01%

CCCOc1ccc(C(=O)NCc2ccco2)cc1
inactive: growth inhibition [1] -13.1% | growth inhibition [2] -4.49% | viability increase [3] -1.42% | viability [4] 98% | viability [5] 93.5% | inhibition [6] 0.43% | RAM network inhibition [7] 2.65%

Cc1c(N2C(=O)CSC23C(=O)Nc2ccccc23)c(=O)n(-c2ccccc2)n1C (stereo not given)
inactive: growth inhibition [1] -10.1% | growth inhibition [2] -11.7% | viability increase [3] -3.38% | viability [4] 90.4% | viability [5] 91.8% | inhibition [6] 3.84% | RAM network inhibition [7] 3.91%

COCCn1c(SCC(=O)OCc2ccccc2)nc2c1c(=O)[nH]c(=O)n2C
inactive: growth inhibition [1] 4.3% | growth inhibition [2] 1.99% | viability increase [3] 1.83% | viability [4] 98.6% | viability [5] 105% | inhibition [6] 0.815% | RAM network inhibition [7] 5.05%

Cc1ccc(S(=O)(=O)NCc2ccco2)cc1C
inactive: growth inhibition [1] -1.9% | growth inhibition [2] -6.06% | viability increase [3] -3.83% | viability [4] 100% | viability [5] 97.2% | inhibition [6] 0.075% | RAM network inhibition [7] 2.42%
